The nature of series [1]: Inhibition of Hepatitis C virus genotype 1b BK isolate NS5b polymerase activity using [3H]UTP preincubated for 120 mins measured after 1 hr by scintillation proximity assay. The method, boiled down: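 Scintillation proximity assay at 22 °C. Started with [3H]UTP, UTP, 250 nM 5'-biotinylated oligo(rU12) and poly(rA). Stopped at 120 min with tRNA/streptavidin SPA beads/EDTA; 30 min, then CsCl, 1 h, top-count.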
A general note: Scintillation proximity formats need no separation of bound from free tracer.

Series [2] relates to Hepatitis C virus. Put plainly: Antiviral activity against Hepatitis C virus genotype 1b infected in human HuH7 cells assessed as inhibition of viral replication after 48 hrs by quantitative RT-PCR. The series is classed as functional, organism-based, Hepacivirus hominis. The note with it: Huh-7, 48 h. In outline: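 Huh7/Clone A replicon cells seeded at 40,000/well without G418 and kept overnight at 37 °C, 5% CO2. DMSO-serially diluted compound added (final DMSO 0.5%), 7 concentrations in triplicate, 48 h at 37 °C. Total RNA extracted; HCV replicon RNA quantified by TaqMan RT-qPCR relative to untreated cells (100%). EC50 from a 4-parameter curve fit.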

The nature of series [3]: Cytotoxicity against human HuH7 cells assessed as cellular GAPDH level after 48 hrs by quantitative RT-PCR. The series is classed as cell-based, Huh-7. To be noted: read-out: GI50.

The term IC50 denotes the point on the concentration scale where inhibition reaches its midpoint. Higher therefore signals weaker potency in that assay. Broadly, the EC50 is the concentration giving half of the maximal effect.

In series [1], `COc1cc2c(=O)c(-c3nc(-c4ccc(Cl)cc4)no3)cn(Cc3ccc(Cl)cc3)c2cc1OC` displayed an IC50 greater than 10000 nM.

In series [1], `COc1cc2c(=O)c(-c3noc(CCc4ccccc4)n3)cn(Cc3ccc(Cl)cc3)c2cc1OC` yielded a concentration for half-maximal inhibition (IC50) greater than 10000 nM.

For `CN1CCN(c2cc3c(cc2F)c(=O)c(-c2noc(Cc4ccccc4)n2)cn3Cc2ccc(C(F)(F)F)cc2)CC1`, 24 nM corresponded to half-maximal inhibition in series [1] (IC50). In series [2], the EC50 came to 360 nM. Besides, the CC50 at 48 h in series [3] is 15000 nM.

`CN1CCN(c2cc3c(cc2F)c(=O)c(-c2noc(Cc4ccccc4)n2)cn3Cc2ccc(C(F)(F)F)cc2F)CC1` had an IC50 in series [1] of 14 nM. In series [2], the 50% effective concentration (EC50) is 250 nM. Also, in series [3], the CC50 at 48 h came to 7000 nM.

Regarding `CN1CCN(c2cc3c(cc2F)c(=O)c(-c2nnc(Cc4ccccc4)o2)cn3Cc2ccc(Cl)cc2)CC1`, inhibition in series [1] was half-maximal at 115 nM (IC50). The concentration giving a half-maximal response (EC50) in series [2] worked out at 4400 nM. In series [3], the CC50 at 48 h came out at 9800 nM.

In turn, `COc1ccc2c(c1)c(=O)c(-c1ncc(Cc3ccccc3)o1)cn2Cc1ccc(Cl)cc1` displayed an IC50 in series [1] of 1800 nM.

In turn, `COc1cc2c(=O)c(-c3noc(-c4ccccc4)n3)cn(Cc3ccc(Cl)cc3)c2cc1OC` displayed an IC50 in series [1] greater than 10000 nM.

As for `CN1CCN(c2cc3c(cc2F)c(=O)c(-c2noc(Cc4ccc(F)cc4F)n2)cn3Cc2ccc(Cl)cc2)CC1`, in series [1], the IC50 was 75 nM. Further, the EC50 in series [2] was determined as 3680 nM. Also, the CC50 at 48 h in series [3] was found to be 4700 nM.

Turning to `COc1cc2c(=O)c(-c3nnc(Cc4ccc(Cl)cc4)o3)cn(Cc3ccc(Cl)cc3)c2cc1OC`, the IC50 in series [1] amounted to 1600 nM.

For `CN1CCN(c2cc3c(cc2F)c(=O)c(-c2nnc(Cc4ccc(F)cc4)o2)cn3Cc2ccc(C(F)(F)F)cc2F)CC1`, 45 nM corresponded to half-maximal inhibition in series [1] (IC50). Besides, in series [2], the EC50 was 730 nM. Moreover, in series [3], the CC50 at 48 h is 5700 nM.

For `CN1CCN(c2cc3c(cc2F)c(=O)c(-c2noc(Cc4ccc(F)cc4)n2)cn3Cc2ccc(C(F)(F)F)cc2F)CC1`, inhibition in series [1] was half-maximal at 15 nM (IC50). Further, the EC50 in series [2] is 230 nM. In addition, in series [3], the CC50 at 48 h was found to be 6000 nM.

Turning to `COc1cc2c(=O)c(C3=N[C@@H](C)[C@@H](c4ccccc4)O3)cn(Cc3ccc(Cl)cc3)c2cc1OC`, it took 4300 nM to reach half-maximal inhibition in series [1] (IC50). In series [2], the EC50 was 8910 nM.

`COc1cc2c(=O)c(-c3noc(Cc4ccccc4)n3)cn(Cc3ccc(Cl)cc3)c2cc1OC` returned an IC50 in series [1] of 41 nM. For the same compound, the concentration giving a half-maximal response (EC50) in series [2] turned out to be 10300 nM.

Turning to `COc1cc2c(=O)c(-c3nc(Cc4ccccc4)no3)cn(Cc3ccc(Cl)cc3)c2cc1OC`, the IC50 in series [1] turned out to be 730 nM.

Turning to `CN1CCN(c2cc3c(cc2F)c(=O)c(-c2noc(Cc4ccc(F)cc4)n2)cn3Cc2ccc(Cl)cc2)CC1`, in series [1], the IC50 came to 19 nM. Besides, in series [2], the 50% effective concentration (EC50) is 1430 nM. Besides, in series [3], the CC50 at 48 h came out at 6400 nM.

`CN1CCN(c2cc3c(cc2F)c(=O)c(-c2nnc(Cc4ccccc4)o2)cn3Cc2ccc(C(F)(F)F)cc2F)CC1`: the IC50 in series [1] was found to be 38 nM. Besides, the EC50 in series [2] is 610 nM. Further, the CC50 at 48 h in series [3] was found to be 4600 nM.

`CN1CCN(c2cc3c(cc2F)c(=O)c(-c2noc(Cc4ccccc4)n2)cn3Cc2ccc(Cl)cc2)CC1` registered an IC50 in series [1] of 23 nM. For the same compound, the EC50 in series [2] worked out at 840 nM. The CC50 at 48 h in series [3] stood at 7300 nM.

As for `COc1cc2c(=O)c(-c3nnn(Cc4ccccc4)n3)cn(Cc3ccc(Cl)cc3)c2cc1OC`, the IC50 in series [1] was greater than 10000 nM.

For the origin of these results see ChEMBL document CHEMBL1933010, “3-heterocyclyl quinolone inhibitors of the HCV NS5B polymerase” (Bioorg Med Chem Lett, 2012).
